Drawing on PubChem BioAssay, this text covers inhibition, thermal shift relative to vanadate control and activity for 40 molecules.

The list shows a part of the results. Active and inactive are the calls of the source.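 Rule for the calls, unless noted: active = substances whose mean melting-temperature shift, as a percentage of the reference inhibitor's shift, reaches about 5.3% (limit read from the data); inactive = the rest.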

Chain of Carboxy-terminal domain RNA polymerase II polypeptide A small phosphatase 1 (Homo sapiens) (Q9GZU7 76-261 limits assumed): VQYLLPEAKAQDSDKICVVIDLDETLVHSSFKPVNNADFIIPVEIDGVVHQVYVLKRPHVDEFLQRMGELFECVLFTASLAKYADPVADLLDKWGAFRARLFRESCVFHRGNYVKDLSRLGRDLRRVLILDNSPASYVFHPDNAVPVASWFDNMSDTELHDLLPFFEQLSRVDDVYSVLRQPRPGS

System in one assay: not listed separately
The experiment in a line: Brca1-Bard1 BiLC signal decrease – luminescence, single concentration, counter-screen for Mdm2/MdmX interaction inhibitor project, confirmation (AID 504668; call rule not given here). Particulars: Brca1/Bard1 bimolecular luciferase complementation counterscreen, at 8 µM, stronger effect = higher value.
With `NC(=O)c1oc2ccccc2c1NC(=O)c1ccc([N+](=O)[O-])o1`, the inhibition was 31.8% (active).
On the same count and under the same terms, for `CCOC(=O)c1sc(NC(=O)c2cc(-c3ccccc3C)nc3ccccc23)c(C#N)c1C` the value was 32.4% (active); for `O=C(CCl)N(C/C=C/c1ccccc1)c1ccc2c(c1)OCCO2`, 26.4% (active); for `CCCCCN=C(N)N/N=C/c1c[nH]c2ccc(OC)cc12`, 30.4% (active).
On the same count and under the same terms, with `Cc1ccc(NC(=O)CSc2nc3ccc(Nc4nc(N5CCOCC5)nc(N5CCOCC5)n4)cc3s2)cc1` the figure was 26.2% (active).
With `CCCCC(O)(CCCC)C(=O)NN(C(=O)CCl)c1ccccc1`, the inhibition is 34% (active).
Turning to `CCCCCCc1cc2cc(S(=O)(=O)c3ccc(F)c(Cl)c3)c(=O)oc2cc1O`, the inhibition is 27.6% (active).
With `CCCCCc1cc(=O)oc2c(C(CCN(CC)CC)c3cc(OC)c(OC)c(OC)c3)c(OC)cc(OC)c12` (centres undefined), the inhibition is 32% (active).
As to `Cc1cc(NC(=O)c2cncc(Br)c2)ccc1NC(=O)c1cc2ccccc2o1`, the inhibition was 28.6% (active).

The next assay concerns the target Carboxy-terminal domain RNA polymerase II polypeptide A small phosphatase 1 (Homo sapiens) (UniProt Q9GZU7). The experiment in a line: SCP1 melting temperature change from compounds – biophysical, differential scanning fluorimetry, orthogonal assay for Scp-1 inhibitor project, confirmation (AID 540329).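 Note: 0% = Tm of DMSO wells and 100% = Tm with sodium orthovanadate.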 Particulars: Recombinant SCP1, Sypro Orange thermal shift Tm; at 40 µM; stronger effect = higher value. The essentials:
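Technique: Protein melting followed by Sypro Orange dye fluorescence | Material: Scp-1 phosphatase domain | Input: Scp-1 protein added from a 10 µM stock solution | Measure: Melting temperature shift relative to vanadate | Times: 20-95 °C thermal ramp | Doses: One dose per compound, 10 mM stock | Benchmarks: Vanadate reference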
Take `O=C(NNC(=O)c1ccc2ccccc2c1)c1ccc(Cl)cc1`: the thermal shift relative to vanadate control was -19.4% (inactive).
The same measure, in the same setting: for `CCc1ccc(NC(=O)CS(=O)CC(=O)NCCCc2ccccc2)cc1` (centres undefined) the value was -12.5% (inactive); for `Cc1ccn2c(=O)nc(SCC(=O)NCc3ccc4c(c3)OCO4)nc2c1`, -9.63% (inactive); for `COc1ccc(S(=O)(=O)c2c[nH]c(=S)[nH]c2=O)cc1Cl`, 13.1% (active).
The same measure, in the same setting: for `COc1cccc2cc(-c3cc(=O)oc4cc(C)c(O)cc34)oc12` the value was -12.5% (inactive); for `Cc1ccc(CCCOC(=O)C[N+]2(C)CCCC2)cc1`, -9.83% (inactive); for `O=C(COC(=O)c1cnc(Cl)c(Cl)c1)NCc1ccco1`, -1.58% (inactive).
The same measure, in the same setting: with `CCCCCN1CC(O)=C(c2nc(-c3ccc(Cl)cc3)cs2)C1=N` the figure was -7.73% (inactive).
Regarding `CO/N=C(\C(=O)N[C@@H]1C(=O)N2C(C(=O)O)=C(COC(C)=O)CS[C@H]12)c1csc(N)n1` (stereo in doubt), the thermal shift relative to vanadate control is -5.16% (inactive).
Still for that read-out and setting: for `Cc1ccc(SCC(=O)NC(=O)NCc2ccco2)c(C)c1` the value was -1.14% (inactive).
On the same count and under the same terms, for `COc1ccc(Cc2nnc(NC(=O)Cc3cccs3)s2)cc1` the value was 9.39% (active).
Still for that read-out and setting: with `O=C(Cn1cc(/C=N/NC(=O)c2cccc(C(F)(F)F)c2)c2ccccc21)Nc1ccc(F)cc1` the figure was 10.6% (active).
In the case of `CCOc1ccccc1/C=c1\sc2nc(-c3ccco3)nn2c1=O`, the thermal shift relative to vanadate control is 4.79% (inactive).
The same measure, in the same setting: for `COc1ccc(Cl)cc1C=CC=NNC(=O)c1ccncc1` the value was -17.4% (inactive).
Regarding `Cc1nn(-c2cc(Cl)ccc2N)c(=O)c2ccccc12`, the thermal shift relative to vanadate control was -6.02% (inactive).
For `C[N+](C)(C)CCNC(=O)c1cc[n+](Cc2ccccc2)c(/C=N/O)c1`, the thermal shift relative to vanadate control is -22.6% (inactive).
On the same count and under the same terms, for `O=C(COC(=O)CCC(=O)c1cccs1)NCc1ccco1` the value was -2.74% (inactive); for `O=C(CCS(=O)(=O)c1ccc(Br)cc1)NCCc1ccc(Cl)cc1`, 1.56% (inactive); for `O=C(N/N=C/c1ccco1)c1ccc(C(=O)N/N=C/c2ccco2)o1`, -14.3% (inactive).
For the molecule `N#Cc1ccccc1CN1C(=O)S/C(=C/c2cccn2-c2cccc(C(=O)O)c2)C1=O`, the thermal shift relative to vanadate control is 1.96% (inactive).
Consider `COc1ccc(/C=C/C(=O)OCC(=O)NC2CCCCCC2)cc1OC`, for which the thermal shift relative to vanadate control is -3.16% (inactive).
For the molecule `COCCCn1c(Cc2csc(Nc3cccc(Cl)c3)n2)nnc1SCC(=O)OC1CCCCC1`, the thermal shift relative to vanadate control is -0.65% (inactive).
Take `O=C(COC(=O)c1ccc(F)cc1F)Nc1ncccn1`: the thermal shift relative to vanadate control was 1.27% (inactive).
For the molecule `O=C(CCNC(=O)c1ccccc1)NN=Cc1ccc(Br)o1`, the thermal shift relative to vanadate control is -12.5% (inactive).
The same measure, in the same setting: for `Cc1c(CCC(=O)O)c(=O)oc2cc(OCc3ccc(Br)cc3)ccc12` the value was -18.2% (inactive).
On the same count and under the same terms, for `CC1CCN(c2ccc(S(=O)(=O)Nc3cc(C(=O)O)cc(C(=O)O)c3)cc2[N+](=O)[O-])CC1` the value was 15% (active); for `Cc1ccccc1NC(=O)CN1C(=O)N/C(=C\c2cccn2-c2cccc(C(=O)O)c2)C1=O`, 7.04% (active).
With `Cc1c(Cl)cnc(NC(=O)COC(=O)c2ccc(S(=O)(=O)NCc3ccco3)cc2)c1Cl`, the thermal shift relative to vanadate control is 10.3% (active).
Same read-out and setting: for `CC[n+]1c(C)n(-c2ccccc2)c2ccc(NC(C)=O)cc21` the value was -13.8% (inactive); for `Nn1cnnc1N/N=C/c1cc([N+](=O)[O-])c(Cl)cc1Cl`, -3.64% (inactive).
Same read-out and setting: with `Cc1ccc(Cc2nnc(SCC(=O)Nc3ccc(C)cc3C)[nH]c2=O)cc1` the figure was 4.55% (inactive).

For a further assay, the target named is Tumor necrosis factor receptor superfamily member 10B (Homo sapiens) (UniProt O14763). The experiment in a line: viability loss of caspase-8 NB7 cells with TRAIL – with/without TRAIL, luminescence panel, confirmation (AID 651596; in the data active = activity above about 50%). Particulars: NB7 neuroblastoma + caspase-8, TRAIL sensitization, NB7 Caspase-8, with TRAIL, mean of runs, at 10 µM, stronger effect = higher value.
Chain of Tumor necrosis factor receptor superfamily member 10B (Homo sapiens) (O14763 whole entry, looked up): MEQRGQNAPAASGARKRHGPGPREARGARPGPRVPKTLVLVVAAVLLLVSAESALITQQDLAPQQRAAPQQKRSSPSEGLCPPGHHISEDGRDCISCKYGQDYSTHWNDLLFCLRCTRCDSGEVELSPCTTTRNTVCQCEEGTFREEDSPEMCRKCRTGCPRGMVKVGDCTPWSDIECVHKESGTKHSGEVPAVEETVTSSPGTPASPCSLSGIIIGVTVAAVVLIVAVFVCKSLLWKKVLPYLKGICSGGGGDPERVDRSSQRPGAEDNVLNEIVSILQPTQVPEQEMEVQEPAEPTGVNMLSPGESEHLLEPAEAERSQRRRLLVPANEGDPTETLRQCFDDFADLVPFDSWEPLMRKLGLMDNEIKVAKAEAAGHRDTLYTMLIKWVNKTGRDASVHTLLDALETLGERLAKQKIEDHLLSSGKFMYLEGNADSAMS
As for `NC(=O)c1oc2ccccc2c1NC(=O)c1ccc([N+](=O)[O-])o1`, the activity turned out to be 69.1%.
The same measure, in the same setting: for `CCOC(=O)c1sc(NC(=O)c2cc(-c3ccccc3C)nc3ccccc23)c(C#N)c1C` the value was 54.4%.
As to `O=C(CCl)N(C/C=C/c1ccccc1)c1ccc2c(c1)OCCO2`, the activity is 97.8%.
Regarding `CCCCCN=C(N)N/N=C/c1c[nH]c2ccc(OC)cc12`, the activity is 96.9%.
In the case of `Cc1ccc(NC(=O)CSc2nc3ccc(Nc4nc(N5CCOCC5)nc(N5CCOCC5)n4)cc3s2)cc1`, the activity is 58.1%.
Same read-out and setting: for `CCCCC(O)(CCCC)C(=O)NN(C(=O)CCl)c1ccccc1` the value was 92.2%; for `CCCCCCc1cc2cc(S(=O)(=O)c3ccc(F)c(Cl)c3)c(=O)oc2cc1O`, 55.4%; for `CCCCCc1cc(=O)oc2c(C(CCN(CC)CC)c3cc(OC)c(OC)c(OC)c3)c(OC)cc(OC)c12` (centres undefined), 52.9%.
Same read-out and setting: with `Cc1cc(NC(=O)c2cncc(Br)c2)ccc1NC(=O)c1cc2ccccc2o1` the figure was 58.9%.
